Results taken from publication PMC8688139 (Journal of medicinal chemistry, 2019).
“Also recorded” adds a separate entry of the source. Values belong to the compound of their own block, whether it stands above or below them.

Tests used:
Cytotoxicity assay = assay type: cell-based, murine; settings: mouse, 3T3-L1 cells
3T3-L1 = assay: Cytotoxicity assay; assay type: cell-based, murine; settings: 3T3-L1; tested concentrations up to 1mM
3T3-L1 preadipocytes = assay: Preadipocyte differentiation assay; assay type: cell-based, murine
How it was run: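 3T3-L1 cells (passages 1–16) seeded at 2.5 × 10^5/well on 0.1% gelatin. Day 0, 24 h after near-confluence: switched to induction DMEM (high glucose, 10% FBS, 0.5 mM IBMX). After 48 h: DMEM + 10% FBS + 10 µg/mL insulin. Negative control kept in non-differentiating medium; positive control differentiating medium + DMSO. Test compound 50–100 µM; run to day 7–10. Oil Red O stained; extracted dye read at 462 nm.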

[1] = tested on: human visceral and subcutaneous preadipocytes; assay: Preadipocyte differentiation assay; assay type: cell-based
How it was run: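 Human visceral or subcutaneous preadipocytes (≤ passage 3) plated at 100,000 cells/well and grown to confluency. Day 0: induction medium ± hydrocortisone hemisuccinate (50 µg/mL) plus vehicle (0.2% DMSO), rosiglitazone (2 µM) or test compound (50, 100 µM); non-differentiating medium as control. Differentiation medium plus treatment from 48 h, refreshed every 48–72 h for 9–14 days. Fixed in 10% buffered formaldehyde; Oil Red O relatively quantified.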

[2] = tested on: 3T3-L1 adipogenesis gene transcripts; assay: qRT-PCR gene expression during 3T3-L1 adipogenesis; assay type: cell-based, murine
How it was run: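 Steady-state transcript levels measured by qRT-PCR in 3T3-L1 cells going through the induction/insulin differentiation protocol, on days 0, 1, 2 and 7. Treated cells compared with differentiating-medium and non-differentiating-medium controls.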

[3] = tested on: 11β-HSD1, PPARγ, PGC-1α protein expression in 3T3-L1; assay: Western blot analysis during 3T3-L1 adipogenesis; assay type: cell-based, murine
How it was run: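 3T3-L1 cells in non-differentiating medium, differentiating medium, differentiating medium + rosiglitazone, or differentiating medium + test compound (50 µM); sampled on days 3 and 7. Lysed in Tris/NaCl/EDTA/EGTA buffer with Triton X-100, deoxycholate, SDS, glycerol and protease/phosphatase inhibitors. 30 µg total protein loaded; tubulin used as loading control. Bands quantified; n = 3, means ± SEM.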

3T3-L1 cells = assay: Mitochondria evaluation by confocal microscopy; assay type: cell-based, murine; settings: 3T3-L1 adipogenesis assay, day 7, CA 50 μM
How it was run: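 3T3-L1 cells put through the adipogenesis protocol in 8-well chambers, test compound 50 µM. On day 7, live cells stained with MitoTracker Deep Red (50 nM final) and Hoechst 33342, PBS-washed, and imaged by spinning-disk confocal at 63×. Mean mitochondrial tracker intensity quantified.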

[4] = tested on: Normal mouse fibroblast (ATCC: CRL-2907); assay: Nascent; assay type: cell-based; settings: CA 50 μM, 2 h
How it was run: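 Mouse embryonic fibroblasts (CRL-2907) seeded at 2 × 10^4/well on 1% gelatin-coated slides and cultured 12 h at 37 °C in phenol red–free IMDM with 10% FBS. Test compound (50 µM) or DMSO given 2 h before click labelling with an alkyne o-propargyl-puromycin probe. Cycloheximide (20 nM, 30 min prior) served as positive control. Confocal imaging at 20×; whole-image montage quantified.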

Human GR = target: T1, Human GR (Homo sapiens, UniProt P04150); assay: Human glucocorticoid receptor; assay type: cell-based; settings: transiently GR-transfected MDA-MB-231 cells, 100 nM dexamethasone, 50 μM CA
T1 sequence (P04150 1-777): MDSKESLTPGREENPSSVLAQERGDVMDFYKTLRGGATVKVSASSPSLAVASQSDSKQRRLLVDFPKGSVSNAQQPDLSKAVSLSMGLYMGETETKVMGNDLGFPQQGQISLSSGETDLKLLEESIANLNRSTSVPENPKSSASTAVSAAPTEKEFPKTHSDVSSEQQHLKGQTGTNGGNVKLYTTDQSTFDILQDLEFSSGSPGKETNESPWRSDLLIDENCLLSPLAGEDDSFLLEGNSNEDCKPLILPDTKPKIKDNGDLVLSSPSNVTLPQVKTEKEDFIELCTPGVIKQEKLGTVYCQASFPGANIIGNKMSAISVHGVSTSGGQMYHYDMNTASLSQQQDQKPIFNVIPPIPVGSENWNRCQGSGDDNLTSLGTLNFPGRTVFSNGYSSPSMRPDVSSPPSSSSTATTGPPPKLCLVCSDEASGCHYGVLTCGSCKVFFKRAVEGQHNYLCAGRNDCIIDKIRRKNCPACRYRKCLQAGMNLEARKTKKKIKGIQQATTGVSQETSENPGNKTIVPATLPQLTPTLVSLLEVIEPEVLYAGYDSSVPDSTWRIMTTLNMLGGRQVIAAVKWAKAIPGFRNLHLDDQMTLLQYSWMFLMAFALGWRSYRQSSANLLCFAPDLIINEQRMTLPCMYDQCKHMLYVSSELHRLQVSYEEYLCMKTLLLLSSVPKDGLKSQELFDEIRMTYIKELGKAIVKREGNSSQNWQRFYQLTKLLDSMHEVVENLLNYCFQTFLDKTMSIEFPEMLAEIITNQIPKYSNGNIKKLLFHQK
How it was run: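 MDA-MB-231 cells transiently transfected, via Lipofectin, with a GR response element–luciferase reporter or a negative-control reporter. Seeded at 5000 cells/well for 12 h at 37 °C, then switched to phenol red–free DMEM with 2% charcoal-stripped FBS. Test compound (50 µM) or DMSO added 1 h before 100 nM dexamethasone induction; 4 h treatment. Luciferase luminescence read; n = 3, means ± SEM.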

Human PPARγ = target: T2, Human PPARγ (Homo sapiens, UniProt P37231); assay: Human PPARγ reporter antagonist assay; assay type: cell-based; settings: stimulation by rosiglitazone (20 nM); 40 μM to 2 nM
T2 sequence (P37231 238-505 limits assumed): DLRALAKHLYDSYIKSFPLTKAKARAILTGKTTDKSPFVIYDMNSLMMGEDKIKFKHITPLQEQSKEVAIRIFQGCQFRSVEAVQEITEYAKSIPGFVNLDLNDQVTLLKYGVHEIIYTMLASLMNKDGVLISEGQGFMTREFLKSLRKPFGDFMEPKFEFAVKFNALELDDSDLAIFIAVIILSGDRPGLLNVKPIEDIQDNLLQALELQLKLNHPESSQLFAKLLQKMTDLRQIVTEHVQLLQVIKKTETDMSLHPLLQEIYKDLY

11β-HSD2 = settings: cited from earlier work
[5] = tested on: 11β-HSD1 in J774.1 macrophage; settings: LPS activated murine J774.1 macrophage; cited from earlier work
Human 11β-HSD1 = Human 11β-HSD1 (Homo sapiens, UniProt P28845, C272S); assay: Biochemical assay of 11β-HSD1; settings: 11β-HSD1 Ki
Solubility = assay type: physicochemical

Human 11β-HSD1, sequence (P28845 24-292 C272S): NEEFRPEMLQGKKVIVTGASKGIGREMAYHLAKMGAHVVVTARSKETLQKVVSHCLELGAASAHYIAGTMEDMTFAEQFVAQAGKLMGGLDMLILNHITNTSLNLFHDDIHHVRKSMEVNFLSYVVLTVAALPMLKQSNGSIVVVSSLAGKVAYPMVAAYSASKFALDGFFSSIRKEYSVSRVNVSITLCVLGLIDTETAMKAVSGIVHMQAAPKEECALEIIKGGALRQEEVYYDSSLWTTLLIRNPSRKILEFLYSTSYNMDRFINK

Structure (SMILES): CC1=CC[C@@]2(C[C@H]1O)[C@@H](C(C)C)CC[C@H]2C(=O)O (single isomer, unassigned) [ent-1, (−)-Colletoic Acid]
EC50 at 72 h (Cytotoxicity assay): > 500 µM

Structure (SMILES): CC1=CC[C@@]2(C[C@@H]1O)[C@@H](C(=O)O)CC[C@H]2C(C)C [Compound 1, (+)-colletoic acid]
EC50 at 72 h (Cytotoxicity assay): > 500 µM
cytotoxicity (cell viability) (3T3-L1): no cytotoxicity
effect on adipogenesis when added after day 3 (3T3-L1 preadipocytes; 3T3-L1): little to no significant effect
inhibition of adipogenesis (Oil Red O staining) (3T3-L1 preadipocytes; 3T3-L1, 7 days, compound added at induction, CA 50–100 μM): clearly inhibited adipogenesis
lipid droplets (LipidTox) compared to NDM control cells (3T3-L1 preadipocytes; 3T3-L1, CA 50 μM): no significant difference
effect when added at day 3 after induction ([1]; human preadipocytes): no quantifiable effect
inhibition of adipogenesis in human preadipocytes ([1]; human visceral and subcutaneous preadipocytes, 10–14 days, CA 50–100 μM): modest inhibition of adipogenesis
FABP4 and FASN mRNA expression, lower than in differentiated control cells ([2]; 3T3-L1): at least 10 fold
PGC-1α mRNA expression, differentiated control cells versus CA-treated cells ([2]; 3T3-L1): at least ten-fold greater
C/EBPα, β and δ mRNA expression ([2]; 3T3-L1, day 1–2, vs differentiated control): significant reduction
PPARγ and PGC-1α mRNA expression level ([2]; 3T3-L1, vs differentiated cells): greatly reduced
11β-HSD1 mRNA expression ([2]; 3T3-L1, vs differentiated control cells): reduced
PGC-1α, 11β-HSD1 and PPARγ protein expression ([3]; 3T3-L1, day 3, CA 50 μM): No significant change
PGC-1α, 11β-HSD1 and PPARγ protein expression ([3]; 3T3-L1, day 7, CA 50 μM): down-regulation
mitochondrial mass (mitochondrial tracker mean intensity) (3T3-L1 cells): less mitochondrial mass
global protein synthesis compared to DMSO control [4]: No significant changes
GR activation (Human GR): did not inhibit GR activation
PPARγ antagonistic activity (Human PPARγ): no quantifiable PPARγ antagonistic activity
11β-HSD2 inhibition (11β-HSD2): no observable 11β-HSD2 inhibition
conversion of [3H]-cortisone to [3H]-cortisol [5]: inhibits the conversion

Structure (SMILES): CC1(C)[C@@H](OC(=O)CCC(=O)O)CC[C@]2(C)[C@H]3C(=O)C=C4[C@@H]5C[C@@](C)(C(=O)O)CC[C@]5(C)CC[C@@]4(C)[C@]3(C)CC[C@@H]12 [Compound 4, carbenoxolone, reference compound]
EC50 at 72 h (Cytotoxicity assay): > 500 µM

Structure (SMILES): COC(=O)[C@H]1CC[C@@H](C(C)C)[C@@]12CC=C(C)[C@@H](O)C2 [Compound 5]
EC50 at 72 h (Cytotoxicity assay): > 500 µM

Structure (SMILES): CC1=CC[C@@]2(C[C@@H]1O)[C@@H](C(N)=O)CC[C@H]2C(C)C [Compound 6]
EC50 at 72 h (Cytotoxicity assay): > 500 µM

Structure (SMILES): CC1=CC[C@@]2(C[C@@H]1O)[C@H](C(=O)O)CC[C@H]2C(C)C [Compound 7]
EC50 at 72 h (Cytotoxicity assay): > 500 µM

Structure (SMILES): CC(=O)O[C@H]1C[C@]2(CC=C1C)[C@@H](C(=O)O)CC[C@H]2C(C)C [Compound 8]
EC50 at 72 h (Cytotoxicity assay): > 500 µM

Structure (SMILES): CC1=CC[C@@]2(CC1=O)[C@@H](C(=O)O)CC[C@H]2C(C)C [Compound 9]
EC50 at 72 h (Cytotoxicity assay): > 500 µM

Structure (SMILES): CC1=CC[C@@]2([C@H](O)C1)[C@@H](C(=O)O)CC[C@H]2C(C)C [Compound 10]
EC50 at 72 h (Cytotoxicity assay): > 500 µM

Structure (SMILES): CC(=O)O[C@@H]1C[C@@](C)(O)CC[C@]12[C@@H](C(=O)O)CC[C@H]2C(C)C [Compound 11]
EC50 at 72 h (Cytotoxicity assay): > 500 µM

Structure (SMILES): CC(C)[C@@H]1CC[C@H](C(=O)O)[C@]12C[C@@H](O)[C@@](C)(O)[C@@H](O)C2 [Compound 12]
EC50 at 72 h (Cytotoxicity assay): > 500 µM

Structure (SMILES): C=C1CC[C@@]2(C(OC)[C@@H]1O)[C@@H](C(=O)O)CC[C@H]2C(C)C (stereo partly shown) [Compound 13]
EC50 at 72 h (Cytotoxicity assay): > 500 µM

Structure (SMILES): C=C1CC[C@@]2(C[C@@H]1OC(C)=O)[C@@H](C(=O)O)CC[C@H]2C(C)C [Compound 14]
EC50 at 72 h (Cytotoxicity assay): > 500 µM

Structure (SMILES): C=C1CC[C@@]2(C[C@@H]1O)[C@@H](C(=O)O)CC[C@H]2C(C)C [Compound 15]
EC50 at 72 h (Cytotoxicity assay): > 500 µM

activity relative to compound 15 (Human 11β-HSD1): five-fold less activity
Structure (SMILES): C=C1CC[C@]2(C[C@@H]1O)[C@H](C)CC[C@@H]2C(=O)O [Compound 16]
EC50 at 72 h (Cytotoxicity assay): > 500 µM

Structure (SMILES): CC1=CC[C@@]2([C@H](O)C1)[C@@H](C(=O)O)CC[C@H]2C1CCCCC1 [Compound 18]
EC50 at 72 h (Cytotoxicity assay): > 500 µM

solubility properties (Solubility): acceptable and similar to CA
Structure (SMILES): CC1=CC[C@@]2(C=C1)[C@@H](C(=O)O)CC[C@H]2C1CCCCC1 [Compound 19]

solubility properties (Solubility): acceptable and similar to CA
Structure (SMILES): CC1=CC[C@@]2(C[C@@H]1O)[C@@H](C(=O)O)CC[C@H]2C1CCCCC1 [Compound 20]
increase of potency over CA (Human 11β-HSD1): three-fold increase of potency; also recorded: three-fold increase in potency
EC50 at 72 h (Cytotoxicity assay): > 500 µM
